Experimental data taken from paper PMC5928873 (Theranostics, 2018).
Read-outs that look alike come from different tables or passages of the source.

Legend:
[1] = tested on: BGC-823 gastric cancer xenografts; test: Tumor growth assay, BGC-823 xenograft; format: in vivo, BALB/c nude mice; conditions: dosing from day 7, sacrificed day 28, n = 6
How it was run: (§1)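 Female BALB/c nude mice, 4–5 weeks old and housed SPF, were implanted s.c. in the right flank with BGC-823 or HT-29 cells. At 100 mm3 tumours, mice were randomised into 7 groups. Arms were PBS, reference agents (80 mg/kg/7d; 5 mg/kg/7d) and test peptides at 5 mg/kg daily or every 4 days. Body weight and tumour volume were tracked; tumours were weighed at sacrifice; n = 6, mean ± SD.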

[2] = tested on: HT-29 colon cancer xenografts; test: Tumor growth assay, HT-29 xenograft; format: in vivo, BALB/c nude mice; conditions: dosing from day 7, sacrificed day 28, n = 6
How it was run: as §1

[3] = in rabbits, estimated; cited from earlier work
[4] = in mice; cited from earlier work
[5] = in rats; cited from earlier work
[6] = in humans; cited from earlier work
[7] = tested on: zebrafish embryo subintestinal vessels (SIVs); test: Zebrafish angiogenesis model; format: in vivo; conditions: yolk sac microinjection at 2 dpf, read at 3 dpf, 10 zebrafish per group analysed
How it was run: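 Transgenic zebrafish received test peptide by yolk-sac microinjection at 2 dpf, 30 embryos per group, with a positive control included. After a further 24 h, 10 embryos per group were randomly chosen. Fluorescent subintestinal vessels were imaged and SIV area was quantified by image analysis (mean ± SD, three to four independent experiments).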

O=P1(N(CCCl)CCCl)NCCCO1 (stereo not drawn) [CTX, Cyclophosphamide]
inhibition rate on BGC-823 xenografts ([1]; 80 mg/kg/7d, positive group): 65.9% | inhibition rate on HT-29 xenograft ([2]; 80 mg/kg/7d, positive group): 78.02%

Albumin
half-life [3]: 133 h | half-life [4]: 24 h | half-life [5]: 45.6 h | half-life [6]: 456 h

Avastin: recombinant humanized monoclonal IgG1 antibody against VEGF-A
angiogenesis of SIV plexus in zebrafish embryos (SIV area) [7]: inhibited the angiogenesis of SIV plexus | inhibition rate on BGC-823 xenografts ([1]; 5 mg/kg/7d): 79.54% | inhibition rate on HT-29 xenograft ([2]; 5 mg/kg/7d): 77.91%
